Measured values taken from ChEMBL document CHEMBL1140748, “Synthesis and biological evaluation of novel 2,4-diaminoquinazoline derivatives as SMN2 promoter activators for the potential treatment of spinal muscular atrophy” (J Med Chem, 2008).
Values after ≈ are worked out from the molar mass of the structure shown.

Assays:
[1] = Mean residence time (0 to infinity) in NMRI mouse brain at 10 mg/kg, po; format: ADME, organism-based; design: dose 10 mg/kg, route oral
[2] = AUC (last) in NMRI mouse plasma at 10 mg/kg, po; format: ADME, organism-based; design: time 0 - last, dose 10 mg/kg, route oral
[3] = Cmax in NMRI mouse brain at 10 mg/kg, po; format: ADME, organism-based; design: dose 10 mg/kg, route oral
Mus musculus [4] = assay: AUC (last) in NMRI mouse brain at 10 mg/kg, po; format: ADME, organism-based; design: time 0 - last, dose 10 mg/kg, route oral; conditions: in vivo
[5] = Drug level in NMRI mouse brain at 2 mg/kg, iv after 120 mins; format: ADME, organism-based; design: dose 2 mg/kg, route intravenous; conditions: read-out: Drug uptake
In short: (§1)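 Single iv dose of 2 mg/kg in 30% solutol to mice. Plasma and brain sampled at 15 min and 2 h postdose, n = 4 mice per time point. Parent compound quantified by LC/MS/MS; brain levels given as ng/g and plasma as ng/mL.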

Fibroblast [6] = assay: Increase in number of Cajal bodies containing SMN2 protein in human fibroblasts from spinal muscular atrophy patient at 100 nM after 5 days relative to control; format: functional
[7] = Volume of distribution at steady state in NMRI mouse plasma at 2 mg/kg, iv; format: ADME, organism-based; design: dose 2 mg/kg, route intravenous; conditions: read-out: Vdss
In short: (§2)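 Mice given a single iv dose of 2 mg/kg in 30% solutol. Parent compound measured in plasma and brain by LC/MS/MS. PK parameters (AUClast, predicted clearance, Vss, t1/2, MRT) were derived from the concentration–time profile and reported with SD.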

[8] = Drug level in NMRI mouse plasma at 2 mg/kg, iv after 15 mins; format: ADME, organism-based; design: dose 2 mg/kg, route intravenous; in short: as §1
CYP3A4 = CYP3A4 (Homo sapiens, UniProt P08684); assay: Inhibition of CYP3A4 at 10 uM; format: ADME
Chain of CYP3A4 (P08684 whole entry): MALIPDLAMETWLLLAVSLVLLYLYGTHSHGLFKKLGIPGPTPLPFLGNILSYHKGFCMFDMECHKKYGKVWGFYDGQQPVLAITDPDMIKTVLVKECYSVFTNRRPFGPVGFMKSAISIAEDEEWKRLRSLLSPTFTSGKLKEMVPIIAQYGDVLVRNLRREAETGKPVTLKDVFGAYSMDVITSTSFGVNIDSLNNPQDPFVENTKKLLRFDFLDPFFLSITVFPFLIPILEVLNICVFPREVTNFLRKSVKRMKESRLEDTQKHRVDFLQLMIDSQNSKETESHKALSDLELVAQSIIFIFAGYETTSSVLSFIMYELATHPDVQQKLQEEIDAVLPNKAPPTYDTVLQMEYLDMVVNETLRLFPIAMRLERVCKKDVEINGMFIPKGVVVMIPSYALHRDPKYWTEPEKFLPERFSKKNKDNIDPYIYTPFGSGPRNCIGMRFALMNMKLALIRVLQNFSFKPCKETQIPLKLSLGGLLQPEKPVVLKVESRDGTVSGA

[9] = Cmax in NMRI mouse plasma at 10 mg/kg, po; format: ADME, organism-based; design: dose 10 mg/kg, route oral
CYP1A2 = target: T1, CYP1A2 (Homo sapiens, UniProt P05177); assay: Inhibition of CYP1A2 at 10 uM; format: ADME
T1 sequence (P05177 whole entry): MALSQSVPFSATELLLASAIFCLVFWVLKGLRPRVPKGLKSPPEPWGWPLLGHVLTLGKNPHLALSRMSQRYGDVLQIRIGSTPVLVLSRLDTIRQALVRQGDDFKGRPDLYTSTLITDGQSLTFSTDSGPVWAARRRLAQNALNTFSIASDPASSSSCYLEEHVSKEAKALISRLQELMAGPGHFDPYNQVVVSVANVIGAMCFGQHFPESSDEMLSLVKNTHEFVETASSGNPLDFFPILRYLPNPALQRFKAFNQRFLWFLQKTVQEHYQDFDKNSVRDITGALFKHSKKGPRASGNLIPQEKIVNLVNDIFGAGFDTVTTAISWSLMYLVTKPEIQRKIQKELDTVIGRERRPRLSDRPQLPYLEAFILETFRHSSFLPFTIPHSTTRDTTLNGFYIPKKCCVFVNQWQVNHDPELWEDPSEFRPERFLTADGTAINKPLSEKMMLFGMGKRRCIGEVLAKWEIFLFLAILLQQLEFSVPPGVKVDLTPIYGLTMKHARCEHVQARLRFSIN

CYP2C9 = CYP2C9 (Homo sapiens, UniProt P11712); assay: Inhibition of CYP2C9 at 10 uM; format: ADME
Chain of CYP2C9 (P11712 whole entry): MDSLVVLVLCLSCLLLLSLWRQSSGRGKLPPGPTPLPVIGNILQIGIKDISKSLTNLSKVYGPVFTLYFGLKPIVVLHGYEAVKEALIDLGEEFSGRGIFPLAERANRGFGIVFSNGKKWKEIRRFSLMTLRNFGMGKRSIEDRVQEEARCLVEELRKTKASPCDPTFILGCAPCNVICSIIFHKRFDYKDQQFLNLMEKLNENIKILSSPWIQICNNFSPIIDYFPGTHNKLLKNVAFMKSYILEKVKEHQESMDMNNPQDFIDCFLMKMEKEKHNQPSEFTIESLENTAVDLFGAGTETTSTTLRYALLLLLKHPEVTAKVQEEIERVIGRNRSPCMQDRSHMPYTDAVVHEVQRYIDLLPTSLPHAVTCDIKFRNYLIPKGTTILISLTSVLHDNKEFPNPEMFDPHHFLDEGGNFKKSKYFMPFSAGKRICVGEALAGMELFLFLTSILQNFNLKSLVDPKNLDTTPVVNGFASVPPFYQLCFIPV

Cytochrome P450 2D6 = Cytochrome P450 2D6 (Homo sapiens, UniProt P10635); assay: Inhibition of human CYP2D6; format: ADME
Chain of Cytochrome P450 2D6 (P10635 whole entry): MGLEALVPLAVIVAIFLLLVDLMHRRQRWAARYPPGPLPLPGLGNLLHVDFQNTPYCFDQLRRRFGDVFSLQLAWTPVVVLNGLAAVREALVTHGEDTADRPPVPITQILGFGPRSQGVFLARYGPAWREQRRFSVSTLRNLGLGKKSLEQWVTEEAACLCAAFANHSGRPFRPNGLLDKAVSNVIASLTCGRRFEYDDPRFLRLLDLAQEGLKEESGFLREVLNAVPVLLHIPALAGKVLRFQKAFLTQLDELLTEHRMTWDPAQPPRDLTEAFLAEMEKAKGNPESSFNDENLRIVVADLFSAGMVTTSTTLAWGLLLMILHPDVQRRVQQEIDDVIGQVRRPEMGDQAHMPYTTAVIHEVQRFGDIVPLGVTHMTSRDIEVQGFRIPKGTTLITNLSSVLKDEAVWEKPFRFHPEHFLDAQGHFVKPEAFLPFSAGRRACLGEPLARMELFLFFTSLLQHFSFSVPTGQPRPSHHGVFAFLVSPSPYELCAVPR

[10] = Half life in NMRI mouse brain at 10 mg/kg, po; format: ADME, organism-based; design: dose 10 mg/kg, route oral
Mus musculus [11] = assay: AUC (0 to infinity ) in NMRI mouse brain at 10 mg/kg, po; format: ADME, organism-based; design: time infinity, dose 10 mg/kg, route oral; conditions: in vivo
Dihydrofolate reductase = target: T2, Dihydrofolate reductase (Homo sapiens, UniProt P00374); assay: Inhibition of human recombinant DHFR
T2 sequence (P00374 whole entry): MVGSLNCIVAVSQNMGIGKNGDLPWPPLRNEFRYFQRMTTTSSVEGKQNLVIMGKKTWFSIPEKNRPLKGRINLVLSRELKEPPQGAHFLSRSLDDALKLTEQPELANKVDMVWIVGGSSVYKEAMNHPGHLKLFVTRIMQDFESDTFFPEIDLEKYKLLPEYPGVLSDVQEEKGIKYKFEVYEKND

[12] = AUC (last) in NMRI mouse plasma at 2 mg/kg, iv; format: ADME, organism-based; design: time 0 - last, dose 2 mg/kg, route intravenous; in short: as §2
[13] = Increase in SMN2 mRNA expression in mouse NSC34 cells at 500 nM relative to control; format: functional
In short: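 NSC-34 mouse motor neuron hybrid cells were treated for 18 h with compound in DMSO at final 500 nM or 50 nM (0.5% DMSO final), with 100 nM TSA as reference. Total RNA was then isolated and reverse-transcribed, and mouse SMN mRNA was measured by TaqMan qPCR in triplicate. Values were normalized to β-actin and expressed as 2^(-ΔCT), with Student's t test.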

[14] = Mean residence time (0 to infinity) in NMRI mouse brain at 2 mg/kg, iv; format: ADME, organism-based; design: dose 2 mg/kg, route intravenous; in short: as §2
Mus musculus [15] = assay: AUC (last) in NMRI mouse brain at 2 mg/kg, iv; format: ADME, organism-based; design: time 0 - last, dose 2 mg/kg, route intravenous; conditions: in vivo; in short: as §2
[16] = Drug level in NMRI mouse brain at 2 mg/kg, iv after 15 mins; format: ADME, organism-based; design: dose 2 mg/kg, route intravenous; conditions: read-out: Drug uptake; in short: as §1
[17] = Solubility in water; format: physicochemical
Fibroblast [18] = assay: Increase in SMN2 mRNA expression in human fibroblasts from spinal muscular atrophy patient; format: functional, cell-based
[19] = Clearance in NMRI mouse plasma at 2 mg/kg, iv; format: ADME, organism-based; design: dose 2 mg/kg, route intravenous; in short: as §2
Fibroblast [20] = assay: Increase in number of cells with Cajal bodies containing SMN2 protein in human fibroblasts from spinal muscular atrophy patient at 100 nM after 5 days relative to control; format: functional, cell-based
[21] = Half life in NMRI mouse brain at 2 mg/kg, iv; format: ADME, organism-based; design: dose 2 mg/kg, route intravenous; in short: as §2
[22] = AUC (0 to infinity ) in NMRI mouse plasma at 10 mg/kg, po; format: ADME, organism-based; design: time infinity, dose 10 mg/kg, route oral
[23] = Drug level in NMRI mouse plasma at 2 mg/kg, iv after 120 mins; format: ADME, organism-based; design: dose 2 mg/kg, route intravenous; in short: as §1
[24] = Activation of SMN2 promoter in mouse NSC34 cells assessed as induction of beta-lactamase activity relative to nonactivated cells; format: functional
[25] = Activation of SMN2 promoter in mouse NSC34 cells assessed as induction of beta-lactamase activity; format: functional, cell-based; conditions: Mus musculus, NSC-34
CYP2C19 = CYP2C19 (Homo sapiens, UniProt P33261); assay: Inhibition of CYP2C19 at 10 uM; format: ADME
Chain of CYP2C19 (P33261 whole entry): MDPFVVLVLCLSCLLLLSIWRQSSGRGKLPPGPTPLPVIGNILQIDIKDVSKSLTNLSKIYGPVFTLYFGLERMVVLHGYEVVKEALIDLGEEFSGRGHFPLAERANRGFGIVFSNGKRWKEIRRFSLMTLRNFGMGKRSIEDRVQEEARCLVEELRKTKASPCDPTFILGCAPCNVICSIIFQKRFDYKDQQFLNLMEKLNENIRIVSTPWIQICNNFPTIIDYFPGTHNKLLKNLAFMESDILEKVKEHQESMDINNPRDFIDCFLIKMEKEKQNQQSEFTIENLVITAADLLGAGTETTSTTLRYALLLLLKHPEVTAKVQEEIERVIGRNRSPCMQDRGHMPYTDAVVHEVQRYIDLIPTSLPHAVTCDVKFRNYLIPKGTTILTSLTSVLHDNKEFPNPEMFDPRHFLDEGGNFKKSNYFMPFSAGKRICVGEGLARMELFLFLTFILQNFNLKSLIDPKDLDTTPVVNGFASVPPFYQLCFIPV

Nc1nc(N)c2c(OCC3CCN(Cc4ccccc4F)CC3)cccc2n1
MRT inf [1]: 27.3 h
AUC(0-t) [2]: 2670 ng·h/mL
Cmax [3]: 765 ng/g
AUC (Mus musculus [4]): 15485 ng·h/g
concentration at 2 h [5]: 1130 ng/g
Fold change (Fibroblast [6]): 5.5
Vd [7]: 38.1 L/kg
concentration at 0.25 h [8]: 38 ng/mL
inhibition at 10 µM (CYP3A4): < 50%
Cmax [9]: 110 ng/mL
inhibition at 10 µM (CYP1A2): < 50%
inhibition at 10 µM (CYP2C9): < 50%
IC50 (Cytochrome P450 2D6): 9.38 µM
half-life [10]: 18.8 h
AUC (Mus musculus [11]): 18910 ng·h/g
IC50 (Dihydrofolate reductase): > 125 µM
AUC(0-t) [12]: 2410 ng·h/mL
Fold change [13]: 2
MRT inf [14]: 22.8 h
AUC (Mus musculus [15]): 15724 ng·h/g
concentration at 0.25 h [16]: 1420 ng/g
solubility [17]: 41.5 mg/mL (≈ 109 mM)
Activity (Fibroblast [18]): Dose-dependent effect
clearance [19]: 1.4 mL/min/kg
Activity (Fibroblast [20]): Dose-dependent effect
half-life [21]: 19 h
AUC(0-inf) [22]: 10900 ng·h/mL
concentration at 2 h [23]: 21 ng/mL
Activity [24]: 2.4
EC50 [25]: 0.004 µM
inhibition at 10 µM (CYP2C19): < 50%
